Assay results collected from several papers.
Each line is one published result; the experiments were not run side by side.
Target: cAMP-dependent protein kinase catalytic subunit PRKX (PRKX, Homo sapiens, UniProt P51817)
Sequence (P51817 1-358, as in one of the studies): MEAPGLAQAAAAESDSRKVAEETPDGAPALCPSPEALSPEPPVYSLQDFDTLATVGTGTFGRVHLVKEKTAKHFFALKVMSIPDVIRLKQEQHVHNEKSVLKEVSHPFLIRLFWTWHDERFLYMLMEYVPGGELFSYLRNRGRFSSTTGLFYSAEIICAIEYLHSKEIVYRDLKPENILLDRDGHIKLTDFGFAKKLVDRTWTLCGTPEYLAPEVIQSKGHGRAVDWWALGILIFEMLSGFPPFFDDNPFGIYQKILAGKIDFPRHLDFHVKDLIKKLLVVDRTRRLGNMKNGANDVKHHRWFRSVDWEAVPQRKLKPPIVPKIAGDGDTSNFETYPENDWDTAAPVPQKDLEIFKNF

Structure (SMILES)	effect on	method	concentration	remaining binding [%]
O=C(NCCCN1CCOCC1)c1ccc(Nc2nccc(-c3cc4ccccc4s3)n2)cc1	binding	competition with immobilised ligand	1 µM	85
FC(F)(F)Oc1cccc(-c2cnc3ccc(-c4ccncc4)nn23)c1	cell-free assay	competition with immobilised ligand	5 µM	85
O=C(Nc1c[nH]nc1C(=O)NC1CCNCC1)c1cc(F)cc(F)c1	binding	competition with immobilised ligand	1 µM	94
COc1cnc(Nc2cccc(S(N)(=O)=O)c2)nc1N1CCN(c2ccccc2)CC1	binding	competition with immobilised ligand	1 µM	100
O=C(NCCCN1CCOCC1)c1ccc(Nc2ncc(Cl)c(-c3ccc(Cl)s3)n2)cc1	binding	competition with immobilised ligand	1 µM	100
CN(C)c1ncc(F)c(-c2cnn3ncccc23)n1	binding		1 µM	100
O=C(Nc1cnc(Oc2ccc(F)cc2)nc1)N1CCc2ncccc2[C@@H]1c1ccc(F)cc1	cell-free assay	competition with immobilised ligand	1 µM	93
N[C@H]1CCN(c2nccc(-c3cnn4ncccc34)n2)C1	binding		1 µM	100
Cc1cnc(Nc2ccc(C(=O)N3CCC(N4CCCC4)CC3)cc2)nc1-c1cc2ccccc2s1	binding	competition with immobilised ligand	1 µM	72
C[C@@H](c1ccc(-n2cnc3c(N)ncnc32)cc1)N1CCc2nn(C)c(Cc3ccccc3)c2C1=O	binding	competition with immobilised ligand	0.1 µM	96
CNC(=O)[C@@H]1CC[C@@H](n2c(-c3ccc4cnccc4c3)nc3ccc(C(=O)NCc4cccc(C(N)=O)c4)cc32)C1	binding	competition with immobilised ligand	1 µM	100
Cn1cc(Cl)c2c(Oc3c(F)cc(Nc4cc(Cl)nc(N)n4)cc3F)ccnc21	cell-free assay	competition with immobilised ligand	0.1 µM	100
c1cnn2ncc(-c3ccnc(N4CCC45COC5)n3)c2c1	binding		1 µM	68
CCOC(=O)c1cc2cc(-c3cc(C(=O)NCc4ccc(C(=O)O)cc4)nn3C)ccc2[nH]1	cell-free assay	competition with immobilised ligand	0.1 µM	100
CN(CCCC(F)(F)F)c1nccc(-c2cnn3ncccc23)n1	binding		1 µM	100
Cc1cc(C)c(-n2ccn3nc(-c4cccnc4)cc23)cc1NC(=O)c1cc(C#N)cc(S(F)(F)(F)(F)F)c1	cell-free assay	competition with immobilised ligand	0.1 µM	68.5
F[C@@H]1CCN(c2nccc(-c3cnn4ncccc34)n2)C1	binding		1 µM	100
CNC(=O)Nc1ccc2c(c1)[C@@]1(CC2)OC(=O)N(CC(=O)N(Cc2ccc(F)cc2)[C@@H](C)C(F)(F)F)C1=O	cell-free assay	competition with immobilised ligand	1 µM	100
CCN1CCN(Cc2ccc(C(=O)Nc3ccc(C)c(Oc4ccc5c(c4)CC(=O)N5)c3)cc2C(F)(F)F)CC1	binding	competition with immobilised ligand	1 µM	100
COCCOc1nc(-c2ccc(Cl)nc2)nc2c1CN(C(=O)c1ncn3ccccc13)CC2	cell-free assay	competition with immobilised ligand	0.1 µM	100
C[C@H]1CCN(c2nccc(-c3cnn4ncccc34)n2)C1	binding		1 µM	100
